High-throughput results (PubChem)
Only some compounds are listed: those with a hit (about 3.5% of all), similar ones and a draw of the others.
RGS4 block: RGS4 inhibitors, primary screen, cell-based, HEK293 M3R inducible RGS4, calcium flux; Fluo-4 calcium flux; active compounds read high; triggered by carbachol at its EC20; B-score at 10 µM; 310,000 tested, 0.45% active;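 active = B-score, a plate-corrected calcium signal, over three deviations above library mean, with baseline fluorescence within five deviations of library mean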;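 also: RGS4 expression induced by doxycycline in cells with stable M3 receptor; B-score is computed from the integrated fluorescence ratio over baseline after carbachol; higher B-score means a larger calcium signal and so more RGS4 inhibition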
Target sequence (P49798 whole entry, looked up): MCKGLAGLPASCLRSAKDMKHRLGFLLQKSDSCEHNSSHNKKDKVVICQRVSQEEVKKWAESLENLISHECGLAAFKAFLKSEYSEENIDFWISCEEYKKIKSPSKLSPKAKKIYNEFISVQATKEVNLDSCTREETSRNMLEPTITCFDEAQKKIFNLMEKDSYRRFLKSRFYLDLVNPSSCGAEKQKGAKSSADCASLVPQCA
MrgX1 allo act: positive allosteric modulators of MrgX1, primary screen, HEK293 cells, Fluo-4 calcium flux; FDSS; active compounds read high; B-score at 10 µM; 310,000 tested, 0.63% active; AID 588675, 2011;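 active = plate-corrected calcium response at least 3 library SD above typical, normal starting fluorescence, not activating the receptor alone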;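 also: compound read alongside a low EC10 to EC30 dose of BAM8-22 agonist; peak minus trough fluorescence over baseline measured at the second addition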
Target sequence (Q96LB2 whole entry, looked up): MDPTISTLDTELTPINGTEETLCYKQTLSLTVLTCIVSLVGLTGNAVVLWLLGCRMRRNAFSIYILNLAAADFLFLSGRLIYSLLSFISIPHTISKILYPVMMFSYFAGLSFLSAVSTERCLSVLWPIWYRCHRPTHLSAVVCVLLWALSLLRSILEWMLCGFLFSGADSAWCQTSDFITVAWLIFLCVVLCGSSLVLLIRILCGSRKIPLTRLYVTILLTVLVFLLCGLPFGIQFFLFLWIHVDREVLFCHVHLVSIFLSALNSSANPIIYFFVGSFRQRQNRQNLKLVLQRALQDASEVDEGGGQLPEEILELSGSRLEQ
MrgX1 agonist: agonists of human MrgX1 receptor, primary screen, HEK293 cells, Fluo-4 calcium flux | Fluo-4 calcium fluorescence, agonist mode; active compounds read high | B-score at 10 µM | 310,000 tested, 0.44% active | AID 588627, 2011;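 active = calcium response B-score plate-corrected fluorescence ratio at least 3 library SD, with starting fluorescence B-score inside 5 SD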
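Test system: HEK293 cells stably expressing human MrgX1 receptor; Input: fifteen thousand cells per well; Dosing: compound delivered in addition one of three; Schedule: overnight seeding, then 1 h dark dye loading; Technique: Fluo-4 NW calcium fluorescence; Measure: B-scored fluorescence response ratio; Controls: positive and negative controls per plate.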
MrgX1 antagonist: antagonists of human MrgX1 receptor, primary screen, HEK293 cells, Fluo-4 calcium flux; Mas-related G-protein coupled receptor member X1 (Homo sapiens), Q96LB2; BAM8-22 antagonism; active compounds read low; B-score at 10 µM; 310,000 tested, 1.3% active; AID 588676, 2011;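 active = calcium-response B-score plate-corrected more than 3 library SD below zero, starting fluorescence within 5 deviations, no agonist response on first addition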;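 also: peak minus trough fluorescence over baseline after final BAM8-22 challenge near maximal dose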
RGS4 act: RGS4 potentiators or activators, primary screen, cell-based, HEK293 M3R inducible RGS4, calcium flux; carbachol calcium flux Fluo4; active compounds read low; B-score at 10 µM; 310,000 tested, 0.92% active; AID 463111, 2010;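 active = B-score of the integrated calcium signal more than 4 SD below the library mean, with starting fluorescence not abnormally high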;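 also: negative B-score means reduced calcium response which marks RGS4 activation or potentiation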
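Assay system: HEK293 FlpIn-TREx cells, stable M3R, doxycycline-inducible RGS4 / Probe or stimulus: carbachol, ECmax concentration / Times: overnight RGS4 induction, 30 min dye load 37 °C, 20 min compound RT / Signal: kinetic calcium fluorescence imaging with Fluo4-AM dye, 2 µM / Measure: Agonist-evoked peak-minus-minimum fluorescence over baseline, integrated ratio, B score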
RGS4 inh valid: enhanced carbachol calcium response, M3R/RGS4 cells, RGS4 inhibitor project, cell-based, validation screen, HEK293 M3R/RGS4, calcium flux; calcium response, % at 10 µM; 1,700 tested, 65% active; shares compounds with RGS4 block; AID 492999, 2010; carbachol calcium Fluo-4 fluorescence; carbachol added at its EC20; 0 = buffer wells, 100 = carbachol control;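 active = duplicate-averaged calcium response above the buffer-only control mean plus 5 SD of those controls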;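 also: integrated fluorescence ratio F max minus min over baseline F0; higher response in RGS4-induced cells means RGS4 inhibition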
RGS4 uninduced: carbachol calcium response in non-induced M3R cells, confirmation, counter-screen for RGS4 inhibitor project, cell-based, HEK293 M3R; shares compounds with RGS4 block; carbachol calcium Fluo-4; submaximal (EC20) carbachol stimulus; buffer wells 0%, carbachol control wells 100%; activity (percent), % at 10 µM; 1,900 tested, 20% active; AID 493000, 2010; call rule not given here;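 also: RGS4 induction absent so cells express M3R without RGS4; higher means more calcium signal and flags a non-specific hit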
M3R basal Ca ctr: signal in non-induced cells without carbachol, RGS4 inhibitor counter-screen; shares compounds with RGS4 block; calcium response (agonist-mode artifact), % at 10 µM; 1,900 tested, 22% active; HEK293 M3R/RGS4 non-induced, Fluo-4 calcium, no carbachol; normalised: buffer wells 0%, carbachol wells 100%;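 active = duplicate-averaged calcium rise in uninduced cells above buffer wells' mean plus 5 SD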
MrgX1 ag confirm: MrgX1 receptor agonists, duplicate retest, confirmation, HEK293 cells, Fluo-4 calcium flux | shares compounds with MrgX1 agonist | Fluo-4 calcium fluorescence, FDSS | activation, % at 10 µM | 600 tested, 78% active;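 active = calcium signal rise, corrected for plate position, at least 3 library SD high, with starting brightness within 5 such deviations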
HEK293 Ca flux: nonspecific calcium signal in parental HEK293, confirmation, counter-screen for MrgX1 antagonist project, parental HEK293 cells, Fluo-4 calcium flux; shares compounds with MrgX1 antagonist; Fluo-4 calcium fluorescence, FDSS; fluorescence ratio F(max-min)/F0 at 10 µM; 4,000 tested, 2% active; AID 624111, 2012;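 active = duplicate-averaged calcium fluorescence ratio at least three times the standard deviation of buffer wells, a nonspecific response in parental cells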
HEK293 Ca counter: calcium response in parental HEK293 cells, primary screen, counter-screen for MrgX1 allosteric activator project, cell-based, Fluo-4 calcium flux, duplicate. Fluo-4 fluorescence ratio; active compounds read high. 4,000 tested, 0.4% active. AID 624114, 2012. fluorescence ratio F(max-min)/F0 at 10 µM. shares compounds with MrgX1 antagonist;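 active = calcium fluorescence ratio, averaged over duplicates, at least 3 SD of the buffer-well ratio, meaning a nonspecific response in receptor-free cells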;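 also: untransfected parental HEK293 lacking MrgX1 used as counterscreen for MrgX1 allosteric activators; fluorescence change taken during the second addition on a kinetic imager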
HEK293 Ca cntr2: calcium response in parental HEK293 cells, primary screen, counter-screen for MrgX1 agonist project, cell-based, Fluo-4 calcium flux, duplicate, agonist mode; Fluo-4 calcium fluorescence (FDSS); active compounds read high; fluorescence ratio F(max-min)/F0 at 10 µM; shares compounds with MrgX1 antagonist; 4,000 tested, 8.7% active;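 active = calcium fluorescence ratio at least three times the spread of buffer wells, meaning a non-specific response in parental cells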
* hit, by the source's call; i = inactive; x = no result given; ! = not confirmed by another sample.

SMILES | RGS4 block | MrgX1 allo act | MrgX1 agonist | MrgX1 antagonist | RGS4 act | RGS4 inh valid | RGS4 uninduced | M3R basal Ca ctr | others
CC(=O)OCC[N+](C)(C)C | i | i | 134* | i | -7.5*! | x | x | x | MrgX1 ag confirm=558%*;HEK293 Ca flux=i;HEK293 Ca counter=i;HEK293 Ca cntr2=108*
C=Cc1ccc(Cn2c(C(=O)O)c(C=O)c3ccccc32)cc1 | i | i | i | i | i | x | x | x
COc1ccccc1N1C(=O)NC(=O)/C(=C/c2ccc([N+](=O)[O-])s2)C1=O | i | i | i | i | i | x | i | i
CCCc1[nH]nc2c1C1(C(=O)N(Cc3ccccc3)c3ccccc31)C(C(=O)OC)=C(N)O2 (stereo unspecified) | 5.9* | i | i | i | i | 19%* | 30%* | i
Cc1nn(Cc2ccccc2)c(C)c1C=C1C(=O)NC(=O)NC1=O | i | i | i | i | i | i | i | i
CN(C)C1(CNC(=O)Nc2ccc(Cl)c(Cl)c2)CCCCC1 | i | i | 30* | i | i | x | x | x | MrgX1 ag confirm=i;HEK293 Ca flux=i;HEK293 Ca counter=i;HEK293 Ca cntr2=i
COc1ccc(N2C(=O)NC(=O)/C(=C/c3ccc([N+](=O)[O-])s3)C2=O)cc1 | 6.1* | i | i | i | i | 16%* | i | i
Cc1ccc(-n2c(O)c(/C=N/NC(=O)c3ccncc3)c(=O)[nH]c2=O)cc1 | i | i | i | i | i | x | x | x
Cn1c(O)c(C=NC2CCN(Cc3ccccc3)CC2)c(=O)[nH]c1=O | i | i | i | i | i | x | x | x
O=C1OC(c2ccc(Br)cc2)=N/C1=C\N1CC2CC(C1)c1cccc(=O)n1C2 (stereo unspecified) | i | i | i | i | i | x | x | x
CCN(CC)c1ccc(CN2CC=C(c3ccc(F)cc3)CC2)cc1 | i | i | i | i | i | x | x | x
COc1ccc(Cn2c(O)c(/C=N/NC(=O)c3ccccc3)c(=O)[nH]c2=O)cc1 | i | i | i | i | i | x | i | 9.5%*
COc1cc(C(c2c(C)[nH]n(-c3ccccc3)c2=O)c2c(C)[nH]n(-c3ccccc3)c2=O)cc(OC)c1OC | 6* | i | i | i | i | 14%* | i | i
N#Cc1c(N2CCNCC2)nc(-c2ccco2)c2c1CCCC2 | 5.5* | i | i | i | i | i | i | i
CNCCc1ccc(O)c(O)c1 | i | i | 43* | i | i | x | x | x | MrgX1 ag confirm=116%*;HEK293 Ca flux=i;HEK293 Ca counter=i;HEK293 Ca cntr2=i
Nc1ccccc1C(=O)OCC(=O)c1ccc2c(c1)OCCO2 | i | i | i | i | i | x | x | x
COc1cccc(N2C(=O)/C(=C/c3ccc(C)o3)C(=O)NC2=S)c1 | 10* | i | i | i | i | 93%* | 33%* | 20%*
C=C1C(=O)O[C@@H]2C[C@@H](C)[C@@H]3C=CC(=O)[C@@]3(C)[C@@H](O)[C@H]12 | 5.2* | i | i | i | i | 35%* | i | i
O=C(Cn1cc(C=C2C(=O)NC(=O)NC2=O)c2ccccc21)NCC1CCCO1 (stereo unspecified) | i | i | i | i | i | x | x | x
Cc1ccc(/C=C2\C(=O)NC(=S)N(c3ccc(F)cc3)C2=O)s1 | 15* | i | i | i | i | 29%* | i | i
Cc1cc(O)c(CN2CC=C(c3ccccc3)CC2)cc1C(C)C | i | i | i | i | i | x | x | x
O=C(CN1CC(c2ccccc2)CC1=O)Nc1cccc(F)c1 (stereo unspecified) | i | i | i | i | i | x | x | x
C[C@H]1CCC[C@@H](O)CCC/C=C/c2cc(O)cc(O)c2C(=O)O1 | i | i | 31* | i | i | x | x | x | MrgX1 ag confirm=176%*;HEK293 Ca flux=i;HEK293 Ca counter=i;HEK293 Ca cntr2=i
CCC(C)N1C(=O)NC(=O)C2(Cc3c(ccc4ccccc34)N(C)C2)C1=O (stereo unspecified) | i | i | 34* | i | i | x | x | x | MrgX1 ag confirm=i;HEK293 Ca flux=i;HEK293 Ca counter=i;HEK293 Ca cntr2=i
C[n+]1c(-c2ccccc2)cc(-c2ccc(O)cc2)cc1-c1ccccc1 | i | i | i | i | i | x | x | x
Cc1cc(/C=C2/C(=O)NC(=O)N(Cc3ccco3)C2=O)c(C)n1-c1ccccc1 | i | i | i | i | i | x | x | x
O=C1/C(=C\c2ccc([N+](=O)[O-])cc2)N2CCC1CC2 | 5.9* | i | i | i | i | 5.0%* | i | i
C=C(CO)CC1CC(O)[C@]2(C)OC3CC4OC5C[C@]6(C)O[C@]7(C)CCC8OC9C[C@]%10(C)OC%11C(C)=CC(=O)OC%11CC%10OC9C[C@@H](C)C8OC7CC6O[C@]5(C)C/C=C\C4OC3CC2O1 (stereo partly specified) | i | i | i | i | i | x | i | i
COc1cc(O)cc2c1C(=O)OC(C)CCCC(=O)CCC/C=C\2 (stereo unspecified) | i | i | i | i | i | x | i | i
